Only some compounds are listed: those with a hit (about 5.2% of all), similar ones and a draw of the others.
PfM18AAP inh = PfM18AAP inhibitors, malaria aminopeptidase, primary screen, biochemical, QFRET, recombinant enzyme | H-Glu-NHMec fluorogenic cleavage | inhibition, % at 7.35 µM | M18 aspartyl aminopeptidase (Plasmodium falciparum 3D7) | hit rate 1.2% among 290,000;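 active means inhibition above the campaign mean inhibition over all tested compounds plus 3 SD, cut at about 28% in these data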;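 further: 0% = plate median of test compound wells and 100% = 2 mM ZnCl2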
EBNA-1 inhibitor = EBNA-1 DNA-binding inhibitors, primary screen, biochemical, fluorescence polarization. hit rate 0.34% among 300,000. AID 1950, 2009. inhibition, % at 14.8 µM; in the data active means inhibition above about 28%
ALR H2O2 inh = inhibitors of human ALR sulfhydryl oxidase, primary screen, biochemical, H2O2 detection, HRP-luminol luminescence, single point; purified ALR, DTT oxidation; FAD-linked sulfhydryl oxidase ALR (Homo sapiens), P55789; AID 485317, 2010; inhibition, % (test concentration not listed); hit rate 3.8% among 290,000;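 active means mean replicate inhibition above about 79%, with every replicate also reaching it, limit read from the data; inconclusive means only one of the two criteria met; inactive means mean below limit and not every replicate reaching it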
Target sequence (P55789 whole entry, looked up): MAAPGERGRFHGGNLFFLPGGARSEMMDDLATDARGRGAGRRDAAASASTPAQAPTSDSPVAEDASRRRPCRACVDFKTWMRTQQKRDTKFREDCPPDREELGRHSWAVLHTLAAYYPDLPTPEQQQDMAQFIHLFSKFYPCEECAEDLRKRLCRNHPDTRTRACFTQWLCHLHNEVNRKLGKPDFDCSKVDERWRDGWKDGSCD
HCV NS3 hel inh = inhibitors of HCV NS3 helicase, primary screen, biochemical, Cy5 molecular beacon fluorescence | Hepatitis C virus NS3 helicase | inhibition, % at 10.9 µM | hit rate 0.56% among 290,000 | AID 1800, 2009 | NS3 helicase DNA unwinding;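 active means inhibition above the mean of all tested compounds plus 3 SD, set per campaign, cut at about 35% in these data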;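 further: 0% = DMSO wells and 100% = thioflavine S control wells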
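System: NS3 helicase fragment of HCV / Schedule: 1 h at 25 °C / Control set: DMSO alone as 0% and 110 µM thioflavine S as 100% / Reagent: Cy5/quencher beacon DNA duplex and ATP to start / Technique: Cy5 fluorescence / Replication: singlicate / Evaluation: % inhibition of end-to-start signal ratio versus controls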
core dimer inh = inhibitors of HCV core protein dimerization, primary screen, biochemical, TR-FRET, high-throughput | TR-FRET GST/Flag-core106 dimerization, 1536-well | inhibition, % at 5 µM | hit rate 0.33% among 300,000 | AID 1899, 2009;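 active means inhibition above the mean of all tested compounds plus 3 SD, set per screening campaign, cut at about 45% in these data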
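assay system = GST-tagged and Flag-tagged HCV core protein residues 1-106 | controls = unlabelled core106 and no-GST-core106 wells | incubation = compound-protein-antibody incubation 4 h at 22.5 °C | probe or stimulus = Eu donor and XL665 acceptor anti-tag antibodies | read-out = % inhibition based on acceptor/donor emission ratio | signal = TR-FRET 671 and 617 nm emission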
ZTA DNA inh = blocks Epstein-Barr virus ZTA, an EBNA-1 counter-screen. ZTA-DNA binding, fluorescence polarization. hit rate 0.15% among 320,000. inhibition, % at 11 µM; in the data active means inhibition above about 33%
Target sequence (P03206 whole entry, looked up): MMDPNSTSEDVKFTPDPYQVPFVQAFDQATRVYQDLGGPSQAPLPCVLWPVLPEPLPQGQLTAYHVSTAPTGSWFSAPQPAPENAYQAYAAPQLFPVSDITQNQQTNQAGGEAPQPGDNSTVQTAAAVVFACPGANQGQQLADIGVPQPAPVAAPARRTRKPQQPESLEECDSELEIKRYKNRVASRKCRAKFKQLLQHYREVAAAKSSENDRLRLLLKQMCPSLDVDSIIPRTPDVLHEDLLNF
* = called active by the depositor; u = inconclusive; x = no result given.

SMILES	PfM18AAP inh	EBNA-1 inhibitor	ALR H2O2 inh	HCV NS3 hel inh	core dimer inh	ZTA DNA inh
S=c1[nH]nc(-c2ccccc2Cl)n1/N=C/C=C/c1ccco1	22.3	-5.5	x	35.9	5.9	-4.6
CCCN1C(=O)C(=O)N(CC(=O)c2cc(C)n(C3CC3)c2C)C1=O	x	x	x	x	x	-9.5
CCOC(=O)N/N=C\c1ccc([N+](=O)[O-])o1	0.8	6.4	-34.9	6.3	3.2	6.5
O=C(c1cccs1)N1CCN=C1SCc1ccc(Cl)cc1	-5.7	17.5	u	-0.6	0.2	3.3
COc1ccc(N2CCN(C(=O)Cc3ccc(C)cc3)CC2)cc1	4.6	4.5	79.6*	2.3	5.2	-2.7
CC(=O)c1ccc(S(=O)(=O)NCC(=O)Nc2nc3ccccc3[nH]2)cc1	x	x	36.9	x	x	-0.7
CC/C(=N\NC(=O)CCC(=O)NCc1ccccc1)c1ccc(O)cc1	3.1	1.0	98.8*	-9.6	-5.5	1.6
Cc1cc(C)c(S(=O)(=O)N2CCN(C(=O)CCn3nc(C)c(C)c3C)CC2)c(C)c1	-1.3	-3.4	-46.9	-12.8	0.0	5.2
Cc1nn(Cc2ccccc2)c2c1C(c1ccncc1)C(C#N)=C(N)O2 (stereo not drawn)	x	-0.5	46.3	x	-8.2	-5.6
COc1cc(-c2nc3cccc(C)n3c2NCC2CCCO2)ccc1O (stereo not drawn)	17.4	-9.1	99.1*	5.1	0.7	-7.0
N#CCC(=O)Nc1ccc(C(=O)OCC(=O)NCc2ccc3c(c2)OCO3)cc1	x	x	98.8*	x	x	-15.1
O=S(=O)(NCC(c1ccco1)N1CCc2ccccc21)c1ccccc1 (stereo not drawn)	x	-15.8	97.4*	x	1.6	-12.8
CCOC(=O)CC1C(=O)NCCN1S(=O)(=O)c1ccc(F)cc1 (stereo not drawn)	-0.2	-5.5	-4.7	8.6	5.4	1.7
CC(=O)OCCc1c2ccccc2c(CCCN(C)C)c2ccccc12	x	6.3	-21.4	x	-2.3	6.0
COc1cccc(-c2nn3c(-c4ccco4)nnc3s2)c1	x	11.4	94.4*	x	13.6	-0.2
CCC1Cc2c(nc(N)c3c(N)nc(N4CCOCC4)c(C#N)c23)O1 (stereo not drawn)	5.2	-1.2	3.6	-6.8	-3.3	6.8
CC1CC(C)CN(C(=O)C(Cc2ccccc2)NC(=O)c2ccccc2)C1 (stereo not drawn)	x	2.4	-8.3	x	-2.7	3.7
Nc1ncc(Br)cc1S(=O)(=O)NCCC(=O)N1CCN(c2ccccc2)CC1	1.0	12.7	96.0*	-4.0	11.8	13.9
NS(=O)(=O)c1ccc(N=Nc2c[nH]c(=O)c(O)c2)cc1	13.9	-6.3	89.5*	8.6	-27.0	-7.6
O=C(Nc1ccc(-n2nncc2-c2ccco2)cc1)c1cc2ccccc2oc1=O	3.6	19.2	x	16.6	77.5*	-2.0
O=C(NC(Cc1ccccc1)C(=O)O)/C(=C\c1ccc(Br)cc1)NC(=O)c1ccc(Br)o1 (stereo not drawn)	-4.9	7.4	u	11.0	7.0	3.3
COc1cc(NC(=O)Cn2ccsc2=N)cc(OC)c1	-3.0	4.7	-3.1	-6.2	1.4	0.0
COc1ccc(-c2csc(NC(=O)CSc3nc(C)nc4sc(C(=O)O)c(C)c34)n2)cc1	6.9	2.6	99.0*	20.0	20.8	2.0
Cc1cc(/C=C(/C#N)C(=O)O)c(C)n1-c1cccc2ccccc12	5.2	-12.8	96.1*	5.6	10.8	9.7
Cc1ccc(Cn2ncn(-c3ccccc3)c2=O)cc1	-4.6	-2.1	-14.3	0.0	-7.3	-6.1
SMILES	PfM18AAP inh	EBNA-1 inhibitor	ALR H2O2 inh	HCV NS3 hel inh	core dimer inh	ZTA DNA inh
COC(=O)N/N=C/c1cc(C)n(-c2ccc(Br)cc2)c1C	-1.8	0.9	5.9	-2.5	3.2	12.8
Cc1ccnc(NS(=O)(=O)c2ccc(NC(=O)CC(C)c3ccccc3)cc2)n1 (stereo not drawn)	7.8	11.1	0.4	0.1	8.7	-2.0
O=C(c1ccco1)N1CCN=C1SCc1ccccc1F	-6.1	7.1	95.4*	3.5	3.0	-14.2
Cc1ccc(-c2nc(CSCC(=O)NCc3cccnc3)c(C)o2)cc1	4.3	-6.8	98.6*	0.1	-1.2	5.0
CCC(C)(C)n1nnnc1CN1CCN(c2ccc(OC)cc2)CC1	-0.1	0.3	93.5*	-6.7	1.7	8.3
O=C(NCc1ccc2c(c1)OCO2)c1cc2c(s1)CSC2	10.6	-4.3	97.0*	17.5	41.1	9.8
CC(c1ccccc1)n1c(-c2ccccc2F)n[nH]c1=S (stereo not drawn)	2.3	16.3	20.9	-2.3	0.6	-2.5
